In brackets after ≈: the same amount, converted by molar mass. Activity calls are given as the source filed them. No cut-off for these calls is given here.
What was measured:
Candida albicans [1] = test: Antifungal activity against Candida albicans Berhaut 62I in meat-pepton broth; assay type: functional
Procedure, shortened: (§1)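 Serial dilutions of each chalcone in meat-pepton broth in tubes; inoculum 10⁵ cells/ml; 37 °C, 24 h. MIC taken as the lowest dilution with no visible growth against inoculated drug-free broth. Tubes without visible growth streaked onto meat-pepton agar, 37 °C, 24 h, and checked for growth.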

Candida albicans [2] = test: Antifungal activity against Candida albicans Berhaut 62I after 24 hrs; assay type: functional; procedure, shortened: as §1
Candida albicans [3] = test: Growth inhibition of Candida albicans Berhaut 62I by agar cup method; assay type: functional
Procedure, shortened: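 Each well received 100 µl of sample dissolved in 96% EtOH. Pre-diffusion at 4 °C for 2 h, then 37 °C for 48 h. Read-out was inhibitory zone diameter, with ≥15 mm initially counted as active. Pure solvent served as control.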

Candida albicans [4] = test: Antifungal activity against Candida albicans Berhaut 62I at 2000 ug/ml; assay type: functional, organism-based
[5] = Candida albicans, Berhaut 62I, read-out: MIC

Row | Compound | MIC (Candida albicans [1]; [5]) [µg/mL] | MIC (Candida albicans [2]) [µg/mL] | MIC (Candida albicans [1]) [µg/mL] | inhibition zone (IZ) (Candida albicans [3]) [mm] | Activity (Candida albicans [4])
1 | COc1cccc(/C=C/C(=O)c2cc(OC)c(OC)c(OC)c2)c1 | 62.5 (≈ 190 µM) |  |  |  | 
2 | O=C(/C=C/c1cccc(O)c1)c1ccccc1 [3-HYDROXY CHALCONE] | 250 (≈ 1110 µM) | 250 (≈ 1110 µM) |  | 17 | 
3 | O=C(/C=C/c1ccc2c(c1)OCO2)c1ccccc1 | 62.5 (≈ 248 µM) |  |  |  | 
4 | O=C(/C=C/c1ccccc1)c1ccc(Cl)cc1 | 500 (≈ 2060 µM) | 500 (≈ 2060 µM) |  | 0 | 
5 | O=C(/C=C/c1ccc(O)cc1)c1ccccc1 [4-HYDROXYCHALCONE] | 62.5 (≈ 279 µM) | 62.5 (≈ 279 µM) |  | 15 | 
6 | COc1cc(C(=O)/C=C/c2ccccc2)cc(OC)c1OC | 500 (≈ 1680 µM) | 500 (≈ 1680 µM) |  | 0 | 
7 | COc1ccc(/C=C/C(=O)c2ccc(Cl)cc2)cc1 | 500 (≈ 1830 µM) | 500 (≈ 1830 µM) |  | 0 | 
8 | CN(C)c1ccc(/C=C/C(=O)c2ccc(Cl)cc2)cc1 | 500 (≈ 1750 µM) | 500 (≈ 1750 µM) |  | 0 | 
9 | COc1cccc(/C=C/C(=O)c2ccc(Cl)cc2)c1O | 500 (≈ 1730 µM) | 500 (≈ 1730 µM) |  | 0 | 
10 | O=C(/C=C/C=C/c1ccccc1)c1ccccc1 |  |  |  |  | inactive
11 | Cc1ccc(/C=C/C(=O)c2ccccc2)cc1 | 500 (≈ 2250 µM) | 500 (≈ 2250 µM) |  | 0 | 
12 | COc1cc(C(=O)/C=C/c2ccc(NC(C)=O)cc2)cc(OC)c1OC | 500 (≈ 1410 µM) | 500 (≈ 1410 µM) |  | 0 | 
13 | O=C(/C=C/c1ccccc1O)c1ccc(Cl)cc1 | 62.5 (≈ 242 µM) | 62.5 (≈ 242 µM) |  | 16 | 
14 | CC(=O)Nc1ccc(/C=C/C(=O)c2ccccc2)cc1 | 500 (≈ 1880 µM) | 500 (≈ 1880 µM) |  | 0 | 
15 | O=C(/C=C/c1ccc([N+](=O)[O-])cc1)c1ccccc1 | 250 (≈ 987 µM) | 250 (≈ 987 µM) |  | 17 | 
16 | O=C(/C=C/c1ccccc1)/C=C/c1ccccc1 |  |  |  |  | inactive
17 | O=C(/C=C/C=C/c1ccccc1)/C=C/C=C/c1ccccc1 |  |  |  |  | inactive
18 | COc1cc(C(=O)/C=C/c2ccc(Cl)cc2)cc(OC)c1OC | 500 (≈ 1500 µM) | 500 (≈ 1500 µM) |  | 0 | 
19 | COc1cccc(/C=C/C(=O)c2ccc(Cl)cc2)c1 | 62.5 (≈ 229 µM) | 500 (≈ 1830 µM) |  | 15 | 
20 | O=C(/C=C/c1ccc(O)c(O)c1)c1ccccc1 | 62.5 (≈ 260 µM) | 62.5 (≈ 260 µM) |  | 15 | 
21 | COc1cc(/C=C/C(=O)c2ccc(Cl)cc2)ccc1O | 62.5 (≈ 216 µM) | 250 (≈ 866 µM) |  | 19 | 
22 | COc1cccc(/C=C/C(=O)c2ccccc2)c1O | 62.5 (≈ 246 µM) | 62.5 (≈ 246 µM) |  | 12 | 
23 | O=C(/C=C/c1cccc(O)c1)c1ccc(Cl)cc1 | 125 (≈ 483 µM) | 125 (≈ 483 µM) |  | 20 | 
24 | O=C(/C=C/c1ccc2c(c1)OCO2)c1ccc(Cl)cc1 | 62.5 (≈ 218 µM) | 500 (≈ 1740 µM) |  | 0 | 
25 | O=C(/C=C/c1ccccc1)c1ccccc1 [CHALCONE] | 125 (≈ 600 µM) | 125 (≈ 600 µM) |  | 30 | 
26 | COc1cc(C(=O)/C=C/c2ccc(C#N)cc2)cc(OC)c1OC | 500 (≈ 1550 µM) | 500 (≈ 1550 µM) |  | 0 | 
27 | O=C(/C=C/c1ccc([N+](=O)[O-])cc1)c1ccc(Cl)cc1 | 250 (≈ 869 µM) | 250 (≈ 869 µM) |  | 15 | 
28 | O=C(/C=C/c1ccc(Cl)cc1)c1ccccc1 [4-CHLORO CHALCONE] | 500 (≈ 2060 µM) | 500 (≈ 2060 µM) |  | 0 | 
29 | O=C(/C=C/c1ccccc1O)c1ccccc1 | 31.2 (≈ 139 µM) | 31.2 (≈ 139 µM) |  | 21 | 
30 | COc1cc(/C=C/C(=O)c2ccc(Cl)cc2)cc(OC)c1O | 62.5 (≈ 196 µM) | 125 (≈ 392 µM) |  | 15 | 

Continued by falling MIC (Candida albicans [1]; [5]), values first:

Row | MIC (Candida albicans [1]; [5]) [µg/mL] | MIC (Candida albicans [2]) [µg/mL] | MIC (Candida albicans [1]) [µg/mL] | Compound | inhibition zone (IZ) (Candida albicans [3]) [mm] | Activity (Candida albicans [4])
31 | 500 (≈ 1730 µM) | 500 (≈ 1730 µM) |  | COc1ccc(/C=C/C(=O)c2ccc(Cl)cc2)cc1O | 0 | 
32 | 500 (≈ 1970 µM) | 500 (≈ 1970 µM) |  | COc1ccc(/C=C/C(=O)c2ccccc2)cc1O | 0 | 
33 | 500 (≈ 1990 µM) | 500 (≈ 1990 µM) |  | CN(C)c1ccc(/C=C/C(=O)c2ccccc2)cc1 | 0 | 
34 | 500 (≈ 1670 µM) | 500 (≈ 1670 µM) |  | CC(=O)Nc1ccc(/C=C/C(=O)c2ccc(Cl)cc2)cc1 | 0 | 
35 | 500 (≈ 1950 µM) | 500 (≈ 1950 µM) |  | Cc1ccc(/C=C/C(=O)c2ccc(Cl)cc2)cc1 | 0 | 
36 | 500 (≈ 1600 µM) | 500 (≈ 1600 µM) |  | COc1cc(C(=O)/C=C/c2ccc(C)cc2)cc(OC)c1OC | 0 | 
37 | 500 (≈ 1800 µM) | 500 (≈ 1800 µM) |  | O=C(/C=C/c1ccc(Cl)cc1)c1ccc(Cl)cc1 [4',4-DICHLOROCHALCONE] | 0 | 
38 | 500 (≈ 2100 µM) | 500 (≈ 2100 µM) |  | COc1ccc(/C=C/C(=O)c2ccccc2)cc1 [4-METHOXY CHALCONE] | 0 | 
39 | 500 (≈ 1460 µM) | 500 (≈ 1460 µM) |  | COc1cc(C(=O)/C=C/c2ccc(N(C)C)cc2)cc(OC)c1OC | 0 | 
40 | 500 (≈ 1520 µM) | 500 (≈ 1520 µM) |  | COc1ccc(/C=C/C(=O)c2cc(OC)c(OC)c(OC)c2)cc1 | 0 | 
41 | 250 (≈ 934 µM) | 250 (≈ 934 µM) |  | N#Cc1ccc(/C=C/C(=O)c2ccc(Cl)cc2)cc1 | 23 | 
42 | 250 (≈ 1070 µM) | 250 (≈ 1070 µM) |  | N#Cc1ccc(/C=C/C(=O)c2ccccc2)cc1 | 17 | 
43 | 62.5 (≈ 206 µM) | 500 (≈ 1650 µM) | 62.5 (≈ 206 µM) | COc1ccc(/C=C/C(=O)c2ccc(Cl)cc2)cc1OC | 0 | 
44 | 62.5 (≈ 242 µM) | 62.5 (≈ 242 µM) |  | O=C(/C=C/c1ccc(O)cc1)c1ccc(Cl)cc1 | 21 | 
45 | 62.5 (≈ 228 µM) | 62.5 (≈ 228 µM) |  | O=C(/C=C/c1ccc(O)c(O)c1)c1ccc(Cl)cc1 | 14 | 
46 | 62.5 (≈ 188 µM) | 500 (≈ 1500 µM) |  | COc1cc(/C=C/C(=O)c2ccc(Cl)cc2)cc(OC)c1OC | 0 | 

Source: ChEMBL document CHEMBL1144480, “Study on the substituents' effects of a series of synthetic chalcones against the yeast Candida albicans” (2007)
